Results reported in ChEMBL document CHEMBL1144410, “Synthesis of 3-arylpiperazinylalkylpyrrolo[3,2-d]pyrimidine-2,4-dione derivatives as novel, potent, and selective alpha1-adrenoceptor ligands” (J Med Chem, 2005).

Target: T1, Adrenergic receptor alpha-1 (Rattus norvegicus, UniProt P15823+P23944+P43140)
T1 sequence (P15823 whole entry): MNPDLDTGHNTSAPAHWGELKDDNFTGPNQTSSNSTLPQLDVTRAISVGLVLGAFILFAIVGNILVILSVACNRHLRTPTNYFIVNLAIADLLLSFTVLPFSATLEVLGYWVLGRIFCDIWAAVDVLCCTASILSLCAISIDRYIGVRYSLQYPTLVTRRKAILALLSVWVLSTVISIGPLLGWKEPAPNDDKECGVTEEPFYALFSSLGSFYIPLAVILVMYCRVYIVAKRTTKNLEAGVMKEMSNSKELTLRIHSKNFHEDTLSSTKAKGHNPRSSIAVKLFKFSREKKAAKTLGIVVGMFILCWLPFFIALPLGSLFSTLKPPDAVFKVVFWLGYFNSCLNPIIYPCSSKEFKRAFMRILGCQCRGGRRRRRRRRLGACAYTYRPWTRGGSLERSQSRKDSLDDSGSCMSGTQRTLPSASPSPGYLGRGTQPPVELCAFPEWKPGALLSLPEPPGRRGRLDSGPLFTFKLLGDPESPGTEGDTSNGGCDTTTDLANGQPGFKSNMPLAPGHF
T1 sequence (P23944 whole entry): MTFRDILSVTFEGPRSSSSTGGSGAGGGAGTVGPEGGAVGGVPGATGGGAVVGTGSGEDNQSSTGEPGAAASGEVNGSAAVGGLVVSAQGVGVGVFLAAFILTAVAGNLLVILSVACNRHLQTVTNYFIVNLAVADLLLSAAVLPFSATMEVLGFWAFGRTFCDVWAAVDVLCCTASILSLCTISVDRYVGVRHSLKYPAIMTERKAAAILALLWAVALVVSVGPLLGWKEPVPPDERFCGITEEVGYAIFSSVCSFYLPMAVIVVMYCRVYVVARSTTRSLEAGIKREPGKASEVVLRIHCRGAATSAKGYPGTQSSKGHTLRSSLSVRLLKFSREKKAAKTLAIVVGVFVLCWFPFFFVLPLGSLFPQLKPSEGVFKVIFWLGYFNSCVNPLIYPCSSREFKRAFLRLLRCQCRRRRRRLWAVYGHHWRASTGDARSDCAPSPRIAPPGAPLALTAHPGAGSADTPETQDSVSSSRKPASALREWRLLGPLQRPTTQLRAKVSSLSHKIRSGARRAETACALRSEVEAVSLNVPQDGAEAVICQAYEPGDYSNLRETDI
T1 sequence (P43140 whole entry): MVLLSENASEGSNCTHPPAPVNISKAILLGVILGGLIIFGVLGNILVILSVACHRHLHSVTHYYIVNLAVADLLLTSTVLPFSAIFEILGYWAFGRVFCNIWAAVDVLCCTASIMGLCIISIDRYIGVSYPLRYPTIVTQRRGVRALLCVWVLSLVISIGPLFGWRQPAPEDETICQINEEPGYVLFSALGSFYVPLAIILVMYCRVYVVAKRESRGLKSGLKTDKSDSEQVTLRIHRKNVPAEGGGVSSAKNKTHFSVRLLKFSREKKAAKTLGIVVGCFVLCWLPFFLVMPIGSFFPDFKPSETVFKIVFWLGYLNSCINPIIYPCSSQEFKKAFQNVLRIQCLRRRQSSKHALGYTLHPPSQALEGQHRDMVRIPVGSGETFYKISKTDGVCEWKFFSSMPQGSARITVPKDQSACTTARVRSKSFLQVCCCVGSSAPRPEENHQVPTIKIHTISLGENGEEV
Assay: Inhibition of [3H]prazosin binding to Alpha-1 adrenergic receptor from rat cortex
Method in brief: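 Prepared membranes resuspended in 50 mM Tris-HCl pH 7.7 with 10 µM pargyline and 0.1% ascorbic acid. [3H]prazosin 0.2 nM final, 30 min, 25 °C; nonspecific binding with 3 µM phentolamine. Bound ligand collected on GF/B filters, counted by liquid scintillation. Ki derived from IC50 of dose-inhibition curves; mean ± SD of three separate experiments.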

Structure (SMILES) | Ki [µM]
O=c1[nH]c2cc[nH]c2c(=O)n1CCCN1CCN(c2ccccc2Cl)CC1 | 0.05978
COc1ccccc1N1CCN(CCn2c(=O)[nH]c3cc(-c4ccccc4Cl)[nH]c3c2=O)CC1 | 0.00076
COc1ccc(-c2cc3[nH]c(=O)n(CCN4CCN(c5ccccc5Cl)CC4)c(=O)c3[nH]2)cc1 | 0.0034
O=c1[nH]c2cc(-c3ccc(Cl)cc3)[nH]c2c(=O)n1CCN1CCN(c2ccccc2Cl)CC1 | 0.0117
O=c1[nH]c2cc[nH]c2c(=O)n1CCN1CCN(c2ccccc2Cl)CC1 | 0.00094
COc1ccccc1N1CCN(CCn2c(=O)[nH]c3cc(-c4ccc(C)cc4)[nH]c3c2=O)CC1 | 0.00205
Cc1ccc(-c2cc3[nH]c(=O)n(CCN4CCN(c5ccccc5Cl)CC4)c(=O)c3[nH]2)cc1 | 0.01726
O=c1[nH]c2cc(-c3ccccc3)[nH]c2c(=O)n1CCCN1CCN(c2ccccc2Cl)CC1 | 0.06237
COc1ccccc1N1CCN(CCn2c(=O)[nH]c3cc(-c4ccc(Cl)cc4)[nH]c3c2=O)CC1 | 0.00768
Cc1ccc(-c2cc3[nH]c(=O)n(CCCN4CCN(c5ccccc5Cl)CC4)c(=O)c3[nH]2)cc1 | 0.1101

Target: D(1A) dopamine receptor (Rattus norvegicus, UniProt P18901)
Sequence (P18901 whole entry): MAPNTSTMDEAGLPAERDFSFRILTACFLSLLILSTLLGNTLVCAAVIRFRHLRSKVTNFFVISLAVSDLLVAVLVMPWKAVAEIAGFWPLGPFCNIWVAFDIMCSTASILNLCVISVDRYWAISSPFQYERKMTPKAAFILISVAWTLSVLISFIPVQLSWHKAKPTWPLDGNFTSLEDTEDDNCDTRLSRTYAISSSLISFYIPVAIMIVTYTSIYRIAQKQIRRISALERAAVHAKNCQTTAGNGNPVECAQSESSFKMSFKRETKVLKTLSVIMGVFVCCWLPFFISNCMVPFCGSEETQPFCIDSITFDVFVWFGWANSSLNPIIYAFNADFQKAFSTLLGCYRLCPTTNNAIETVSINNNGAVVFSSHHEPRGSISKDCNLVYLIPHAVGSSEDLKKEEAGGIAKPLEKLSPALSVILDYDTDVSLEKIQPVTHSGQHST
Assay: Inhibition of [3H]SCH-23390 binding to Dopamine receptor D1 from rat striatum
Method in brief: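 Ligand was [3H]SCH23390 at 0.4 nM final, 15 min, 25 °C; nonspecific binding defined with 10 µM (-)-cis-flupentixol. Filtration on GF/B, liquid scintillation counting. IC50 fitted, Ki derived; mean ± SD, n=3.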

Structure (SMILES) | Ki [µM]
COc1ccc(-c2cc3[nH]c(=O)n(CCN4CCN(c5ccccc5Cl)CC4)c(=O)c3[nH]2)cc1 | > 10
O=c1[nH]c2cc(-c3ccc(Cl)cc3)[nH]c2c(=O)n1CCN1CCN(c2ccccc2Cl)CC1 | > 10
O=c1[nH]c2cc[nH]c2c(=O)n1CCN1CCN(c2ccccc2Cl)CC1 | > 10
COc1ccccc1N1CCN(CCn2c(=O)[nH]c3cc(-c4ccc(C)cc4)[nH]c3c2=O)CC1 | > 10
Cc1ccc(-c2cc3[nH]c(=O)n(CCN4CCN(c5ccccc5Cl)CC4)c(=O)c3[nH]2)cc1 | > 10
COc1ccccc1N1CCN(CCn2c(=O)[nH]c3cc(-c4ccc(Cl)cc4)[nH]c3c2=O)CC1 | > 10

Target: D(2) dopamine receptor (Rattus norvegicus, UniProt P61169)
Sequence (P61169 whole entry): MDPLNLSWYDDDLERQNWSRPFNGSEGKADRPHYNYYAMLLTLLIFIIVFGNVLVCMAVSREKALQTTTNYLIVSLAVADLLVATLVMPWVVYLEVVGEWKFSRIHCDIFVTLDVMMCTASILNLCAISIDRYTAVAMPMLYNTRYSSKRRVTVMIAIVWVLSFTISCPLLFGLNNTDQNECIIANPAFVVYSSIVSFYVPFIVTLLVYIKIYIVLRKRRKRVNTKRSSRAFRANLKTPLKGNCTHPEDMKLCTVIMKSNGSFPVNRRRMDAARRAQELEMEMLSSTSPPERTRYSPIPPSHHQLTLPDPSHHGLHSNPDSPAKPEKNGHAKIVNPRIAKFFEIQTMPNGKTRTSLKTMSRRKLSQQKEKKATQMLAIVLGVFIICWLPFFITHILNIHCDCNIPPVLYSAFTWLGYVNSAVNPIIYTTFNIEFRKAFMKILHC
Assay: Inhibition of [3H]spiperone binding to Dopamine receptor D2 from rat striatum
Method in brief: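 Membrane incubation in 50 mM Tris-HCl pH 7.1 with 10 µM pargyline, 120 mM NaCl, 5 mM KCl, 2 mM CaCl2, 1 mM MgCl2 and 0.1% ascorbic acid. [3H]spiperone 0.2 nM final, 15 min at 37 °C; 100 µM (-)-sulpiride for nonspecific binding. Vacuum filtration through GF/B, scintillation counting; Ki from IC50 of dose-inhibition curves, mean ± SD of three runs.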

Structure (SMILES) | Ki [µM]
COc1ccc(-c2cc3[nH]c(=O)n(CCN4CCN(c5ccccc5Cl)CC4)c(=O)c3[nH]2)cc1 | 0.00223
O=c1[nH]c2cc(-c3ccc(Cl)cc3)[nH]c2c(=O)n1CCN1CCN(c2ccccc2Cl)CC1 | > 10
O=c1[nH]c2cc[nH]c2c(=O)n1CCN1CCN(c2ccccc2Cl)CC1 | 0.322
COc1ccccc1N1CCN(CCn2c(=O)[nH]c3cc(-c4ccc(C)cc4)[nH]c3c2=O)CC1 | 0.0199
Cc1ccc(-c2cc3[nH]c(=O)n(CCN4CCN(c5ccccc5Cl)CC4)c(=O)c3[nH]2)cc1 | > 10
COc1ccccc1N1CCN(CCn2c(=O)[nH]c3cc(-c4ccc(Cl)cc4)[nH]c3c2=O)CC1 | 0.00364

Target: Serotonin 1a (5-HT1a) receptor/Adrenergic receptor alpha-1 (Rattus norvegicus) (UniProt P15823+P23944+P43140+P19327)
Assay: Relative binding affinity for 5-hydroxytryptamine 1A and Alpha-1 adrenergic receptors
Type: protein assay

Structure (SMILES) | Ratio
O=c1[nH]c2cc[nH]c2c(=O)n1CCCN1CCN(c2ccccc2Cl)CC1 | 6.3
COc1ccccc1N1CCN(CCn2c(=O)[nH]c3cc(-c4ccccc4Cl)[nH]c3c2=O)CC1 | 21
COc1ccc(-c2cc3[nH]c(=O)n(CCN4CCN(c5ccccc5Cl)CC4)c(=O)c3[nH]2)cc1 | > 2500
O=c1[nH]c2cc(-c3ccc(Cl)cc3)[nH]c2c(=O)n1CCN1CCN(c2ccccc2Cl)CC1 | > 800
COc1ccccc1N1CCN(CCn2c(=O)[nH]c3c([nH]c4ccccc43)c2=O)CC1 | 238
O=c1[nH]c2cc[nH]c2c(=O)n1CCN1CCN(c2ccccc2Cl)CC1 | 594
COc1ccccc1N1CCN(CCn2c(=O)[nH]c3cc(-c4ccc(C)cc4)[nH]c3c2=O)CC1 | > 4500
Cc1ccc(-c2cc3[nH]c(=O)n(CCN4CCN(c5ccccc5Cl)CC4)c(=O)c3[nH]2)cc1 | > 500
O=c1[nH]c2cc(-c3ccccc3)[nH]c2c(=O)n1CCCN1CCN(c2ccccc2Cl)CC1 | 2.1
COc1ccccc1N1CCN(CCn2c(=O)[nH]c3cc(-c4ccc(Cl)cc4)[nH]c3c2=O)CC1 | > 1000
Cc1ccc(-c2cc3[nH]c(=O)n(CCCN4CCN(c5ccccc5Cl)CC4)c(=O)c3[nH]2)cc1 | > 90

Species: Rattus norvegicus
Assay: Relative binding affinity for Dopamine D1 and Alpha-1 adrenergic receptors

Structure (SMILES) | Ratio
COc1ccc(-c2cc3[nH]c(=O)n(CCN4CCN(c5ccccc5Cl)CC4)c(=O)c3[nH]2)cc1 | > 2500
O=c1[nH]c2cc(-c3ccc(Cl)cc3)[nH]c2c(=O)n1CCN1CCN(c2ccccc2Cl)CC1 | > 800
O=c1[nH]c2cc[nH]c2c(=O)n1CCN1CCN(c2ccccc2Cl)CC1 | > 10000
COc1ccccc1N1CCN(CCn2c(=O)[nH]c3cc(-c4ccc(C)cc4)[nH]c3c2=O)CC1 | > 4500
Cc1ccc(-c2cc3[nH]c(=O)n(CCN4CCN(c5ccccc5Cl)CC4)c(=O)c3[nH]2)cc1 | > 500
COc1ccccc1N1CCN(CCn2c(=O)[nH]c3cc(-c4ccc(Cl)cc4)[nH]c3c2=O)CC1 | > 1000

Species: Rattus norvegicus
Assay: Relative binding affinity for Dopamine D2 and Alpha-1 adrenergic receptors

Structure (SMILES) | Ratio
COc1ccc(-c2cc3[nH]c(=O)n(CCN4CCN(c5ccccc5Cl)CC4)c(=O)c3[nH]2)cc1 | 0.65
O=c1[nH]c2cc(-c3ccc(Cl)cc3)[nH]c2c(=O)n1CCN1CCN(c2ccccc2Cl)CC1 | > 800
O=c1[nH]c2cc[nH]c2c(=O)n1CCN1CCN(c2ccccc2Cl)CC1 | 343
COc1ccccc1N1CCN(CCn2c(=O)[nH]c3cc(-c4ccc(C)cc4)[nH]c3c2=O)CC1 | 9.7
Cc1ccc(-c2cc3[nH]c(=O)n(CCN4CCN(c5ccccc5Cl)CC4)c(=O)c3[nH]2)cc1 | > 500
COc1ccccc1N1CCN(CCn2c(=O)[nH]c3cc(-c4ccc(Cl)cc4)[nH]c3c2=O)CC1 | 0.47

Target: T2, 5-hydroxytryptamine receptor 1A (Rattus norvegicus, UniProt P19327)
T2 sequence (P19327 whole entry): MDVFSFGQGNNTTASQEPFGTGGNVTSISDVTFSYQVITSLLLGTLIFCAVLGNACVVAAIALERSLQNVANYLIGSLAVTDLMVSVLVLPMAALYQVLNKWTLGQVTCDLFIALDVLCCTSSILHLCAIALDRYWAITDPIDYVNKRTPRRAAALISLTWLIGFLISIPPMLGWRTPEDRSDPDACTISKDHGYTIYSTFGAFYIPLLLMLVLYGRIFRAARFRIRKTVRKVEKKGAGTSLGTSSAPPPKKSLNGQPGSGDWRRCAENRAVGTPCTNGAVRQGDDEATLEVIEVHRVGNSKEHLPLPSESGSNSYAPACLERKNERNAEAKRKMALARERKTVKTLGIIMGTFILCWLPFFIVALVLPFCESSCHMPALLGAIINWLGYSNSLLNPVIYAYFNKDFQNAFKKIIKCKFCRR
Assay: Inhibition of [3H]8-OH-DPAT binding to 5-hydroxytryptamine 1A receptor from rat hippocampus
Type: tissue-based
Method in brief: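 Membranes: tissue homogenized in ice-cold 50 mM Tris-HCl pH 7.4, spun 50000g, preincubated 37 °C 10 min, washed. Incubation buffer 50 mM Tris-HCl pH 7.7, 10 µM pargyline, 4 mM CaCl2. [3H]8-OH-DPAT 1 nM final, 30 min, 25 °C; nonspecific with 10 µM 5-HT. Stopped by GF/B filtration, scintillation counting. IC50 from dose-inhibition curves, converted to Ki; mean ± SD of three experiments.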

Structure (SMILES) | Ki [µM]
O=c1[nH]c2cc[nH]c2c(=O)n1CCCN1CCN(c2ccccc2Cl)CC1 | 0.376
COc1ccccc1N1CCN(CCn2c(=O)[nH]c3cc(-c4ccccc4Cl)[nH]c3c2=O)CC1 | 0.0161
COc1ccc(-c2cc3[nH]c(=O)n(CCN4CCN(c5ccccc5Cl)CC4)c(=O)c3[nH]2)cc1 | > 10
O=c1[nH]c2cc(-c3ccc(Cl)cc3)[nH]c2c(=O)n1CCN1CCN(c2ccccc2Cl)CC1 | > 10
O=c1[nH]c2cc[nH]c2c(=O)n1CCN1CCN(c2ccccc2Cl)CC1 | 0.559
COc1ccccc1N1CCN(CCn2c(=O)[nH]c3cc(-c4ccc(C)cc4)[nH]c3c2=O)CC1 | > 10
Cc1ccc(-c2cc3[nH]c(=O)n(CCN4CCN(c5ccccc5Cl)CC4)c(=O)c3[nH]2)cc1 | > 10
O=c1[nH]c2cc(-c3ccccc3)[nH]c2c(=O)n1CCCN1CCN(c2ccccc2Cl)CC1 | 0.13
COc1ccccc1N1CCN(CCn2c(=O)[nH]c3cc(-c4ccc(Cl)cc4)[nH]c3c2=O)CC1 | > 10
Cc1ccc(-c2cc3[nH]c(=O)n(CCCN4CCN(c5ccccc5Cl)CC4)c(=O)c3[nH]2)cc1 | > 10
